In publication PMC12345971 (Computational and Structural Biotechnology Journal, 2025):
Like-named read-outs stand apart in the source and are kept apart here.

Columns and labels:
[1] = test system: MOLT-3 lymphoblastic leukemia cell line; experiment: Cytotoxic assay; type: cell-based, human; conditions: for IC50: Homo sapiens
How it was run: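 MOLT-3 leukemia cells (passage 15–25) grown in RPMI-1640 with 2 mM L-glutamine, penicillin-streptomycin, sodium pyruvate, glucose, 10 % FBS. Seeding was at 5 × 10³ – 2 × 10⁴ cells/well, 24 h at 37C, 5 % CO₂. Serial dilutions of test compound in DMSO then given for 48 h. XTT read-out at 550 nm. Normal-cell comparator: MRC-5 in DMEM, MTT read-out. IC50 is the concentration for 50 % growth inhibition.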

[2] = test system: 4 cancer cell lines (HepG2, HuCCA-1, A549, MOLT-3); experiment: Cytotoxic assay, range over the four cancer cell lines; type: cell-based; conditions: Homo sapiens, read-out: IC50, range over the tested cancer cell lines
How it was run: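 Human HepG2 (DMEM), HuCCA-1 and A549 (Ham's F12), and MOLT-3 (RPMI-1640) were all in 10 % FBS. MRC-5 normal fibroblasts were in DMEM. Seeding was at 5 × 10³ – 2 × 10⁴ cells/well for 24 h at 37C. Serial dilutions of test compound (DMSO solvent) were given for 48 h. Adherent lines were read by MTT and MOLT-3 by XTT, absorbance 550 nm. IC50 is the concentration for 50 % growth inhibition.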

[3] = test system: HuCCA-1 cholangiocarcinoma cancer cell line; experiment: Cytotoxic assay; type: cell-based, human; conditions: IC50 for normal cell (MRC-5) / IC50 for cancer cell
How it was run: (§1)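 A549 (passage 20–26) and HuCCA-1 (passage 115–121) kept in Ham's F12 with 2 mM L-glutamine, 100 U/mL penicillin-streptomycin, 10 % FBS; MRC-5 fibroblasts (passage 19–23) in DMEM, 10 % FBS. Cells seeded at 5 × 10³ – 2 × 10⁴/well in RPMI-1640 + 10 % FBS, 24 h at 37C, 5 % CO₂. DMSO-dissolved test compound added as serial dilutions, 48 h. MTT, absorbance 550 nm; IC50 = 50 % growth inhibition.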

[4] = test system: A549 lung carcinoma cell line; experiment: Cytotoxic assay; type: cell-based, human
How it was run: as §1

[5] = test system: HepG2 hepatocellular carcinoma cell line; experiment: Cytotoxic assay; type: cell-based, human
[6] = Cytotoxicity against normal cell line; type: cell-based; conditions: human, MRC-5 normal fetal lung fibroblast cells
[7] = IC50 for normal cell (MRC-5) / IC50 for cancer cell

SMILES	IC50 ([1]; MOLT-3, read-out: Experimental pIC50 MOLT-3 (converted))	IC50 [2]	Selectivity index (SI) HuCCA-1 [3]	IC50 ([4]; Homo sapiens, A549, 48 h, read-out: IC50 A549)	Selectivity index (SI) A549 [4, 7]	IC50 ([5]; Homo sapiens, HepG2, 48 h, read-out: IC50 HepG2, MTT, 48 h)	Selectivity index (SI) HepG2 [5, 7]	IC50 at 48 h [6]	IC50 ([1]; MOLT-3, 48 h, read-out: IC50 MOLT-3)	Selectivity index (SI) MOLT-3 [1, 7]
CC1=CC(=O)c2c(O)cccc2C1=O [Compound 10, plumbagin]	1380 nM	1380 to 13600 nM	–	–	–	–	–	–	–	–
COc1cccc2c1C(=O)c1c(O)c3c(c(O)c1C2=O)C[C@@](O)(C(=O)CO)C[C@@H]3O[C@H]1C[C@H](N)[C@H](O)[C@H](C)O1 [Doxorubicin, doxorubicin]	–	–	1.08	310 nM	3.02	460 nM	2.02	930 nM	–	–
COc1cc([C@@H]2c3cc4c(cc3[C@@H](O[C@@H]3O[C@@H]5CO[C@@H](C)O[C@H]5[C@H](O)[C@H]3O)[C@H]3COC(=O)[C@H]23)OCO4)cc(OC)c1O [Etoposide, etoposide]	–	–	–	–	–	–	–	13400 nM	60 nM	218.85
